The list is not random: actives were taken first. Their share in the collection is about 1.8%.
Wee1 degr inh: Wee1 degradation inhibitors, primary screen, cell-based, HeLa, Wee1K328M-luciferase, luminescence. AID 1321, 2008. Wee1-like protein kinase (Homo sapiens), P30291. HeLa Luc-Wee1K328M stability; 100% = proteasome inhibitor MG132 effect. hit rate 1.2% among 220,000. reporter increase, % at 5 µM;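 active = activation above the mean of all tested compounds plus 3 SD, set per screening run, cut at about 8.8% in these data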;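 also: cells exposed to compound for 20 h before luminescence read; 0% = DMSO alone and 100% = MG132 at 30 µM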
FXIa inh 1536: human FXIa protease inhibitors, primary screen, biochemical, 1536-well; purified FXIa, Boc-Glu-Ala-Arg-AMC fluorogenic substrate; inhibition, % at 5 µM; hit rate 0.14% among 220,000;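 active = inhibition of at least 40%; inactive = inhibition below 40%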;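 also: fluorescence of freed AMC excited at 355 nm; 0% = enzyme without compound and 100% = no enzyme blank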
Target sequence (P03951 19-387 limits assumed): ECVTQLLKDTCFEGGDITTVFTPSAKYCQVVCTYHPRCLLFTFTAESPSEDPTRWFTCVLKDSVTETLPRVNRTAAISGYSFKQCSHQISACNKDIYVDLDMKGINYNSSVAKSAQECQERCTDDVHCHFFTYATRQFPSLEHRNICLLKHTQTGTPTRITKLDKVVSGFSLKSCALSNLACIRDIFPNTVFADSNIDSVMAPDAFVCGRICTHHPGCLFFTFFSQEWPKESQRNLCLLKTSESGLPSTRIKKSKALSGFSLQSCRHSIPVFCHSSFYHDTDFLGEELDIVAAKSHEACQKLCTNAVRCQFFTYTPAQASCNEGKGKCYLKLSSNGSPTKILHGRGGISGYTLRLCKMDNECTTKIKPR
Target sequence (P03951 388-625 limits assumed): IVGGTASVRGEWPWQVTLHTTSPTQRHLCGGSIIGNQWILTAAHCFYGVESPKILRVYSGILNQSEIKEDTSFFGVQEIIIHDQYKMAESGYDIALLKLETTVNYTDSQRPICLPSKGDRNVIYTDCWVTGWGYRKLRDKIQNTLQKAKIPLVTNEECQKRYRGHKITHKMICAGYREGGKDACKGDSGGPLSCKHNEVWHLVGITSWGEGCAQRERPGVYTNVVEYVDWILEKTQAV
FXIIa inh 1536: human FXIIa protease inhibitors, primary screen, biochemical, 1536-well; AID 800, 2007; Coagulation factor XII (Homo sapiens), P00748; purified FXIIa, Boc-QGR-AMC fluorogenic substrate, 2 h; inhibition, % at 5 µM; hit rate 0.3% among 220,000; in the data active = inhibition above about 40%;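 also: 0% = enzyme with no compound and 100% = blank without enzyme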
KLK5 inh: human KLK5 protease inhibitors, primary screen, biochemical, 1536-well. hit rate 0.59% among 210,000. inhibition, % at 5 µM. recombinant hK5, fluorogenic AMC substrate cleavage. Kallikrein-5 (Homo sapiens), Q9Y337;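 active = inhibition of 40% or more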;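 also: 0% = enzyme controls without compound and 100% = no-enzyme blanks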
Platelet DG rel: inhibitors of platelet dense granule secretion, primary screen, cell-based, MLPCN, human platelets; human platelet-rich plasma, SFLLRN dense granule ATP release, luminescence; inhibition, %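 (compounds screened at 7.5 µM in platelet-rich plasma)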; hit rate 0.22% among 300,000; AID 1663, 2009;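 active = mean replicate score, as percent of positive control, at or above 50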
thrombin 1536: human alpha-thrombin inhibitors, primary screen, counter-screen for coagulation protease inhibitor project, biochemical, 1536-well, fluorogenic AMC substrate; Prothrombin (Homo sapiens), P00734; hit rate 0.26% among 220,000; inhibition, % at 5 µM; Boc-VPR-AMC fluorogenic substrate cleavage; AID 1046, 2008;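 active = inhibition at or above 40%; inactive = inhibition below 40%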;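 also: 0% = enzyme with no compound and 100% = wells without enzyme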
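System – human alpha-thrombin · Medium – pH 7.5 Tris (50 mM) with NaCl 150 mM, Tween 20 0.05% · Compound – single-point dosing at 5 µM, 0.2% DMSO · Incubation – enzyme reaction carried out at room temperature · Technique – fluorescence of released AMC, ex 355 nm, em 460 nm · Read-out basis – % inhibition of thrombin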
* = called active by the depositor; / = no result given.

SMILES | Wee1 degr inh | FXIa inh 1536 | FXIIa inh 1536 | KLK5 inh | Platelet DG rel | thrombin 1536
CN=C1SC(CC(=O)Nc2c(C)cccc2C)C(=O)N1/N=C/c1cccs1 (stereo not drawn) | 1 | 4 | 0 | -18 | -1 | -6
Cc1ccc([N+](=O)[O-])c(C)[n+]1C | -4 | -2 | 7 | -9 | 2 | -2
COc1cc(NC(=O)c2cccc(Br)c2)nc(OC)n1 | 0 | -2 | 11 | 6 | 9 | -3
CCC(C)[C@H](NC(=O)OC(C)(C)C)C(=O)N/N=C/C1=Cc2ccccc2OC1 (stereo partly drawn) | 0 | -1 | 3 | 0 | 2 | -6
CCOC(=O)CSc1nnc(-c2ccc(OC)cc2)n1CC | -4 | 19 | 26 | 78* | 0 | 38
Cc1ccc[n+](CC(=O)Nc2ccc(N(C)C)cc2)c1 | / | / | / | / | -5 | /
O=C(/C=C\Nc1ccccn1)c1ccccc1 | -1 | 3 | 18 | 2 | 24 | 4
CC(=O)Nc1cccc(C(=O)OCc2ccc([N+](=O)[O-])cc2)c1 | 1 | -1 | 7 | / | 3 | -1
CCOC(=O)Cc1ccc2sc(-c3ccccc3)nc2c1 | 5 | 8 | -3 | -14 | 55* | -11
COc1ccc(NC(=O)c2cc([N+](=O)[O-])ccc2O)cc1 | -4 | 2 | 9 | / | 72* | 0
COc1ccc(N/C=C/C(=O)c2ccccc2)cc1 | / | / | / | / | 56* | /
Cc1ccc(C(C(=O)NCc2ccco2)N(C(=O)CNC(=O)c2cccs2)c2c(C)cccc2C)cc1 (stereo not drawn) | -2 | 2 | 4 | -21 | 11 | -2
C/C(CC(=O)Nc1ccc(N(C)C)cc1)=N\NC(=O)c1ccccc1O | / | / | / | / | -8 | /
Cc1cccn2c(=O)c(/C=C(\C#N)C(=O)NC3CCS(=O)(=O)C3)c(N3CCC(C)CC3)nc12 (stereo not drawn) | 2 | -12 | -21 | -91 | 1 | -24
COc1ccc(C(=O)Nc2ccccc2C(=O)Nc2cccnc2)cc1 | / | / | / | / | 64* | /
O=C1Cc2ccccc2C(=O)N1c1cccc(Cl)c1 | / | / | / | / | 4 | /
CN1CCN(C(=S)c2cn(Cc3cccc(F)c3)c3ccccc23)CC1 | 0 | -2 | 13 | 1 | 1 | 2
COc1ccccc1CNC(=O)c1sccc1-c1ccccc1 | / | / | / | / | -4 | /
O=C(NCC(=O)N(Cc1ccccc1)C(C(=O)NC1CCCC1)c1ccncc1)c1ccco1 (stereo not drawn) | 2 | 5 | 13 | -10 | -1 | 2
Cc1csc(=O)n1CCC(=O)OCC(=O)NCc1ccc(F)cc1 | / | / | / | / | 0 | /
COc1ccc(/C=C/C(=O)Oc2cccc(/C=N/NC(=O)c3cccc(F)c3)c2)cc1 | 14* | 6 | 16 | -4 | -6 | 3
CCc1cc2c(N=Nc3c(O)[nH]c4ccccc34)ncnc2s1 | 0 | 4 | 11 | -4 | -9 | -7
Cc1ccc(-c2cc(C(F)(F)F)c(C#N)c(=O)[nH]2)cc1 | -1 | 0 | -3 | -74 | 25 | -14
O=C1C(c2c(O)[nH]c3ccccc23)=Nc2ccccc21 | 12* | / | / | / | 8 | /
COc1cccc2cc(C(=O)N3CCC(C)CC3)c(=O)oc12 | 3 | 5 | 14 | -5 | 13 | 0
SMILES | Wee1 degr inh | FXIa inh 1536 | FXIIa inh 1536 | KLK5 inh | Platelet DG rel | thrombin 1536
COc1cc(S(=O)(=O)N2CCN(C(=O)c3ccccc3F)CC2)c(OC)cc1NC(C)=O | -1 | 16 | 16 | 47* | 0 | 10
CCC(C)NC(=O)C1CN(S(=O)(=O)c2ccccc2)CCN1S(=O)(=O)c1ccccc1 (stereo not drawn) | 1 | 33 | 41* | 0 | 0 | 3
CS(=O)(=O)N(CC(=O)Nc1ccc2c(c1)OCCO2)Cc1ccc(Cl)cc1 | 1 | 4 | 11 | 48* | / | 29
O=C(c1ccc([N+](=O)[O-])cc1)n1nc(-c2ccccc2)nc1NCc1ccc(F)cc1 | -1 | -1 | 0 | -6 | 19 | 52*
O=C(Nc1nc(-c2cccs2)cs1)c1ccco1 | 1 | 6 | 8 | 0 | -8 | 62*
Cc1cccc(NC2SC(=O)N(c3ccccc3)C2=O)c1 (stereo not drawn) | 1 | 9 | 18 | 80* | 16 | 29
CC(NC(=O)Cn1cc([N+](=O)[O-])cn1)c1ccc(C(C)(C)C)cc1 (stereo not drawn) | / | / | / | / | 10 | /
NC(=O)c1nc(-c2cccs2)nc2c1[nH]c(=O)n2-c1ccc(F)cc1 | 0 | -5 | -5 | -14 | 14 | -3
CCC(=O)n1nc(-c2ccccc2)nc1SCC(=O)Nc1ccc(C)cc1 | -3 | 22 | 28 | -22 | -1 | 52*
CC(C)N1C[C@@]23C=C[C@@H](O2)C(C(=O)OCc2ccccc2)[C@H]3C1=O (stereo partly drawn) | -1 | 3 | 20 | 2 | 56* | 2
COC(=O)c1cc2ccsc2n1CC(=O)N1CCCc2ccccc21 | 20* | -4 | -1 | -5 | -2 | -7
Cc1ccc(N(C)C(=O)c2cc(S(=O)(=O)N3CCc4ccccc43)cn2C)cc1 | / | / | / | / | 10 | /
CC1CCCC(C)N1C(=O)CSc1nnc(COc2ccccc2)n1-c1ccccc1 (stereo not drawn) | 1 | 7 | 21 | 5 | 0 | 5
Cc1ccc2nc(-c3ccncc3)c(NC3CCCCC3)n2c1 | -3 | -5 | 3 | -3 | -7 | -11
COc1cccc(C2=NOC(C(=O)Nc3c(C)n(C)n(-c4ccccc4)c3=O)C2)c1 (stereo not drawn) | 1 | -1 | -1 | -1 | -7 | -11
CCCCSc1nc2c(cc1C#N)CCC2 | 2 | 5 | 2 | 104* | -9 | 14
Cc1cc(=O)oc2cc(OCC(=O)NCc3ccco3)ccc12 | 1 | 3 | 14 | 42* | 1 | 19
CCOC(=O)c1sc(NC(=O)CN2CCN(c3ccccc3)CC2)nc1C | / | / | / | / | 5 | /
CC1CCN(CC(=O)NC(=O)NCc2ccccc2)CC1 | 1 | 4 | 0 | -14 | -2 | -4
CCOC(=O)CNC(=O)CSc1nnc(-c2ccc(OC)cc2)n1CC | 6 | -2 | 6 | -6 | 3 | -8
N#Cc1c(Cl)cccc1-n1ccnc1 | 6 | -3 | 10 | -21 | -1 | -1
CCn1c(NCc2ccc(N(C)C)cc2)nc2ccccc21 | -1 | -2 | 19 | -3 | 1 | 5
COC(=O)C(Cc1ccccc1)NC(=O)CCNC(=O)c1ccc(Br)cc1 (stereo not drawn) | / | / | / | / | -8 | /
